From PubChem
ERb coact inh = blocks coactivator binding to human estrogen receptor beta | Q92731 | TR-FRET ER-beta LBD / SRC1-Cy5 peptide binding; receptor agonist-loaded with 1 µM estradiol | 86,000 compounds, 1.3% hits | inhibition, % at 25.6 µM | AID 633;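 active means compounds whose percent inhibition of the receptor-coactivator binding signal exceeds about 50% in the single-dose screen, limit read from the data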
Target sequence (Q92731 whole entry, looked up, the tested form may be a part): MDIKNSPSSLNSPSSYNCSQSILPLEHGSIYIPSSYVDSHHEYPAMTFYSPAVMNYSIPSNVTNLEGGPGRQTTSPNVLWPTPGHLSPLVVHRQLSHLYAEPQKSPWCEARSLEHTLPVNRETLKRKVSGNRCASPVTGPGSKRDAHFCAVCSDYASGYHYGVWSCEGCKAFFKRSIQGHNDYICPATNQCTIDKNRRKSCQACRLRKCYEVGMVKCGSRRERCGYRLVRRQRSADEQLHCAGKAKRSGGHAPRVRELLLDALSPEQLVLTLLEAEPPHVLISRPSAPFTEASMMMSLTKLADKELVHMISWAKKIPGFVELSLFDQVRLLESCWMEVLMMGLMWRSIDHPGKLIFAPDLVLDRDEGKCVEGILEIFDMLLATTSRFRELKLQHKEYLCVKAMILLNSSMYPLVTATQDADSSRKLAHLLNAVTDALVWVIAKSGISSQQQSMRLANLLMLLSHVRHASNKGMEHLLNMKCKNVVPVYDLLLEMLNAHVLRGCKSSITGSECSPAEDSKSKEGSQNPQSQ
ERa coact inh = ER-alpha (human) coactivator binding inhibition; inhibition, % at 25.6 µM; P03372; 86,000 compounds, 1.7% hits; AID 629; TR-FRET ER-alpha LBD / SRC-1 peptide, estradiol-bound; in the data active means inhibition above about 50%
HUVEC inhibit = blocks proliferation of human endothelial cells | HUVEC proliferation, CellTiter-Glo luminescence, 72 h; active compounds read low | viability, % at 10 µM (by protocol) | 86,000 compounds, 1.1% hits;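 active means viability at or below 30%; inactive means viability above 30%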
H69AR inhibit = growth inhibitors of human H69AR lung tumor cells | H69AR lung tumor viability, ATP luminescence, 72 h; active compounds read low | viability, % at 10 µM | 85,000 compounds, 6% hits | AID 598;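 active means viability at or below 40%; inactive means viability above 40%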;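 further: multidrug resistant small cell line overexpressing MRP-1 efflux transporter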
ERa SRC1 pot = enhances coactivator binding to human estrogen receptor alpha | P03372 | TR-FRET ERalpha-LBD/SRC-Cy5 coactivator binding, 2 h; 100 = basal binding, no effect | coactivator binding (% of control), % at 25.6 µM | 86,000 compounds, 1.3% hits; in the data active means activity above about 200%;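 further: binding measured in presence of low estradiol as agonist stimulus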
Fibroblast inh = blocks proliferation of human lung fibroblasts. viability, % at 10 µM. LL 47 human lung fibroblast viability, ATP luminescence; active compounds read low. 85,000 compounds, 1.1% hits;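 active means viability at or below 50% in the single dose screen; inactive means viability above 50%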;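 further: compound exposure lasted 72 h before the ATP readout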
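Benchmarks: Cell-only wells, no compound | Test system: LL 47 human lung fibroblasts, passage 12 or lower | Input: 1,150 cells/well | Measured by: CellTiter-Glo luminescence measuring cellular ATP | Medium: IMEM, 15% FBS supplement | Schedule: Overnight attachment after seeding, then 72 h compound exposure at 37 °C | Doses: Compound addition at 0.1% DMSO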
Numbers stand for hits; [ ] = dose if it differs, or a comment. Hits are enriched below; roughly 9.2% of the tested compounds scored in any of these assays.

CCOC(=O)Nc1c(C(=O)OC)[nH]c2cc(OC)ccc12 was read as ERb coact inh inactive, ERa coact inh inactive, HUVEC inhibit inactive, H69AR inhibit 18, ERa SRC1 pot inactive and Fibroblast inh inactive.
CC(=O)Nc1cc(C(=O)N2CCCC2)ccc1S(=O)(=O)c1ccc(Cl)cc1 was read as ERb coact inh inactive, ERa coact inh inactive, HUVEC inhibit inactive, H69AR inhibit inactive, ERa SRC1 pot inactive and Fibroblast inh inactive.
`CCOC(=O)c1ccc(-n2c(N)c(C(=O)NCc3ccco3)sc2=S)cc1` gave ERb coact inh inactive, ERa coact inh inactive, HUVEC inhibit inactive, H69AR inhibit inactive, ERa SRC1 pot inactive and Fibroblast inh inactive.
Screening O=C(c1cc2ccccc2oc1=O)N(Cc1ccco1)Cc1cccs1 returned ERb coact inh inactive, ERa coact inh inactive, HUVEC inhibit inactive, H69AR inhibit inactive, ERa SRC1 pot 537 and Fibroblast inh inactive.
`COc1cc(NC(=O)CCn2c(=O)[nH]c3ccsc3c2=O)cc(OC)c1` gave ERb coact inh inactive, ERa coact inh inactive, HUVEC inhibit inactive, H69AR inhibit inactive, ERa SRC1 pot inactive and Fibroblast inh inactive.
N#Cc1c(NCCN)nc(NCc2ccccc2)c2c1CCN(Cc1ccccc1)C2 was read as ERb coact inh inactive, ERa coact inh 79, HUVEC inhibit 18, H69AR inhibit inactive, ERa SRC1 pot inactive and Fibroblast inh inactive.
For COc1ccc(S(=O)(=O)Nc2nncs2)cc1 the results were ERb coact inh inactive, ERa coact inh inactive, HUVEC inhibit inactive, H69AR inhibit inactive, ERa SRC1 pot inactive and Fibroblast inh inactive.
CCOC(=O)c1[nH]c(C)c(C(=O)N2CCN(c3ccccc3)CC2)c1C was read as ERb coact inh inactive, ERa coact inh inactive, HUVEC inhibit inactive, H69AR inhibit inactive, ERa SRC1 pot inactive and Fibroblast inh inactive.
For COc1ccc(-c2cn3c(C)c(C(=O)Nc4ccncc4)sc3n2)cc1 the results were ERb coact inh inactive, ERa coact inh inactive, HUVEC inhibit inactive, H69AR inhibit inactive, ERa SRC1 pot 345 and Fibroblast inh inactive.
Screening CC(C)(C)C1CCc2onc(C(=O)NC3CCCC3)c2C1 (configuration not stated) returned ERb coact inh inactive, ERa coact inh inactive, HUVEC inhibit inactive, H69AR inhibit inactive, ERa SRC1 pot inactive and Fibroblast inh inactive.
For Cc1ccc2cc(C#N)c(N3CCCN(S(=O)(=O)c4ccc(F)cc4)CC3)nc2c1 the results were ERb coact inh 51.3[fluorescence artefact?], ERa coact inh inactive, HUVEC inhibit inactive, H69AR inhibit inactive, ERa SRC1 pot 349.1[fluorescence artefact?] and Fibroblast inh inactive.
`COc1ccc(OC)c(C(c2nnnn2C2CCCC2)N2CCN(c3ccccc3)CC2)c1` (configuration not stated) gave ERb coact inh inactive, ERa coact inh inactive, HUVEC inhibit inactive, H69AR inhibit inactive, ERa SRC1 pot inactive and Fibroblast inh inactive.
Screening c1ccc(CN2c3ccccc3-c3nc4ccccc4n3C2c2ccccn2)cc1 (configuration not stated) returned ERb coact inh inactive, ERa coact inh inactive, HUVEC inhibit inactive, H69AR inhibit 31.9, ERa SRC1 pot inactive and Fibroblast inh inactive.
COC(CNc1cc(=O)oc2ccccc12)OC was read as ERb coact inh inactive, ERa coact inh inactive, HUVEC inhibit inactive, H69AR inhibit inactive, ERa SRC1 pot inactive and Fibroblast inh inactive.
CCc1ccc2oc(-c3cc(N)ccc3Cl)nc2c1 was read as ERb coact inh inactive, ERa coact inh inactive, HUVEC inhibit inactive, H69AR inhibit inactive, ERa SRC1 pot inactive and Fibroblast inh inactive.
Screening CCOC(=O)C(C)Sc1nc2c(cnn2-c2ccc(C)cc2)c(=O)[nH]1 (configuration not stated) returned ERb coact inh inactive, ERa coact inh inactive, HUVEC inhibit inactive, H69AR inhibit 19, ERa SRC1 pot inactive and Fibroblast inh inactive.
CC(C)(C)Cc1nc(-c2ccc(Cl)cc2)no1 was read as ERb coact inh inactive, ERa coact inh inactive, HUVEC inhibit inactive, H69AR inhibit inactive, ERa SRC1 pot inactive and Fibroblast inh inactive.
For CC(=O)c1cc2c(cc1NS(=O)(=O)c1ccccc1)OCO2 the results were ERb coact inh inactive, ERa coact inh inactive, HUVEC inhibit inactive, H69AR inhibit inactive, ERa SRC1 pot inactive and Fibroblast inh inactive.
Screening COc1ccc(C2C=C(c3ccc(Cl)cc3)Nc3nc(NC(C)=O)nn32)cc1 (configuration not stated) returned ERb coact inh inactive, ERa coact inh 70, HUVEC inhibit inactive, H69AR inhibit inactive, ERa SRC1 pot inactive and Fibroblast inh inactive.
Screening COc1cc(OC)cc(C(=O)OCc2cc3ccccc3[nH]c2=O)c1 returned ERb coact inh inactive, ERa coact inh inactive, HUVEC inhibit inactive, H69AR inhibit inactive, ERa SRC1 pot 498.8[fluorescence artefact?] and Fibroblast inh inactive.
COC(=O)c1ccccc1NC(=O)c1noc2c1CCC2 was read as ERb coact inh 87.3, ERa coact inh 89.1[fluorescence artefact?], HUVEC inhibit inactive, H69AR inhibit inactive, ERa SRC1 pot inactive and Fibroblast inh inactive.
Cc1ccc(N2C(N)=C(C#N)C(c3cccnc3)C3=C2CC(C)(C)CC3=O)cc1 (configuration not stated) was read as ERb coact inh inactive, ERa coact inh inactive, HUVEC inhibit inactive, H69AR inhibit 24, ERa SRC1 pot inactive and Fibroblast inh inactive.
For Cc1cccc(NC(=O)c2cnc3scc(C)n3c2=O)c1 the results were ERb coact inh inactive, ERa coact inh inactive, HUVEC inhibit inactive, H69AR inhibit inactive, ERa SRC1 pot 336[fluorescence artefact?] and Fibroblast inh inactive.
Screening Cc1c(C(=O)Nc2ccncc2)sc2nc(-c3ccc(F)cc3)cn12 returned ERb coact inh inactive, ERa coact inh inactive, HUVEC inhibit 29, H69AR inhibit 17, ERa SRC1 pot 367[fluorescence artefact?] and Fibroblast inh inactive.
Screening CCCCNC(=O)c1sc(=S)n2c1[nH]c(=O)c1ccccc12 returned ERb coact inh inactive, ERa coact inh inactive, HUVEC inhibit inactive, H69AR inhibit 26.3, ERa SRC1 pot inactive and Fibroblast inh inactive.
For COc1cc(NS(=O)(=O)c2ccc(OC)c(C)c2C)c(OC)cc1Cl the results were ERb coact inh inactive, ERa coact inh inactive, HUVEC inhibit inactive, H69AR inhibit 22, ERa SRC1 pot inactive and Fibroblast inh inactive.
CCOC(=O)C1CCN(C(=O)c2sc3nc(-c4ccc(F)cc4)cn3c2C)CC1 was read as ERb coact inh inactive, ERa coact inh inactive, HUVEC inhibit inactive, H69AR inhibit 35, ERa SRC1 pot inactive and Fibroblast inh inactive.
For CCCn1c(SCC(=O)OCc2ccccc2)nc2c1c(=O)n(C)c(=O)n2C the results were ERb coact inh inactive, ERa coact inh inactive, HUVEC inhibit inactive, H69AR inhibit inactive, ERa SRC1 pot inactive and Fibroblast inh inactive.
For CCOC(=O)CSc1nc(N)c(C#N)c(-c2ccc(OCC)cc2)c1C#N the results were ERb coact inh inactive, ERa coact inh inactive, HUVEC inhibit inactive, H69AR inhibit inactive, ERa SRC1 pot inactive and Fibroblast inh inactive.
`Cn1cc(CN2CCc3ccccc3C2)c2ccccc21` gave ERb coact inh inactive, ERa coact inh inactive, HUVEC inhibit inactive, H69AR inhibit inactive, ERa SRC1 pot inactive and Fibroblast inh inactive.
